Assay results pooled from the literature.
Lines come from different studies, so protocols differ.
Target: Dual specificity mitogen-activated protein kinase kinase 2 (MAP2K2, Homo sapiens, UniProt P36507)

SMILES	effect on	mode	method	concentration	quantity	result
CO[C@@H]1[C@H](N(C)C(=O)c2ccccc2)C[C@H]2O[C@]1(C)n1c3ccccc3c3c4c(c5c6ccccc6n2c5c31)C(=O)NC4	enzyme activity	inhibitor		1 µM	inhibition	20%
COc1ccc2[nH]c3c4[nH]c5ccc(OC)cc5c4c4c(c3c2c1)C(=O)NC4=O	binding		competition with immobilised ligand	1 µM	remaining binding	59%
CCCCC(=O)Nc1ccc(-c2ccc3ncn(CCC)c(=O)c3c2)cn1	binding		competition with immobilised ligand	0.5 µM	remaining binding	68%
CC(C)S(=O)(=O)c1ccc2nccc(Nc3ccc4sc(C5CCCC5)nc4c3)c2c1	enzyme activity	inhibitor		1 µM	activity vs control	98%
COc1ccc2oc(-c3ccc4nc(N)oc4c3)c/c(=N\c3ccccc3NC(=O)CCN)c2c1	binding			1 µM	remaining binding	106%
CN1CCN(C(=O)c2ccc(NC(=O)Nc3ccc(N(C)c4ccnc(Nc5ccc(CS(C)(=O)=O)cc5)n4)cc3)cc2)CC1	binding		competition with immobilised ligand	1 µM	remaining binding	40%
C=CC(=O)N1CCC([C@@H]2CCNc3c(C(N)=O)c(-c4ccc(Oc5ccccc5)cc4)nn32)CC1	enzyme activity	inhibitor		1 µM	inhibition	99%
C#Cc1cc(-c2cc(Nc3nc(N[C@@H](C)c4ccc(F)cn4)ncc3Cl)n[nH]2)ccc1C=O	enzyme activity	inhibitor		0.2 µM	inhibition	20.9%
Cc1cc(O)c(-c2ccc([C@@H](C)CN(C)C)cc2)c2c1[nH]c(=O)c1sccc12	enzyme activity	inhibitor		0.1 µM	inhibition	24.2%
N#Cc1ccc(NC(=O)Nc2ccccc2)cc1	cell-free assay		competition with immobilised ligand	25 µM	remaining binding	64%
